Measurements reported in publication PMC4102938 (British Journal of Cancer, 2014).
Each block holds one compound with its values, some of them ahead of it.

Columns and labels:
[1] = tested on: H1975 cells stably carrying scramble vector; test: MTT growth assay, scrambled shRNA control cells; type: cell-based, human
Summary of the method: (§1)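 H1975 cells stably carrying a CRM1-targeting or scrambled shRNA were used, made by pLKO.1 lentiviral infection with polybrene for 16 h and puromycin selection for 3 days starting 2 days post-infection. Cells were cultured 72 h across a cisplatin series up to 10 μg ml−1. Growth was measured by MTT and IC50 derived. Data are three experiments in triplicate, mean±s.d.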

[2] = Body weight of treated mice; type: in vivo; conditions: NOD/SCID mice, oral 10 mg kg^−1 thrice weekly for 4 weeks
H1975 NSCLC xenografts [3] = test: H1975 NSCLC xenograft tumour growth; type: in vivo; conditions: NOD/SCID mice, oral 10 mg kg^−1 thrice weekly for 4 weeks
Summary of the method: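 Seven-week-old male NOD/SCID mice were injected subcutaneously in both flanks with H1975 cells (1.0 × 10^7) in matrigel. Mice were randomised into two groups of five and dosed orally three times weekly for 4 weeks with vehicle (0.6% w/v aqueous Pluronic F-68) or test compound (10 mg kg−1), with Nutri-Cal given during therapy. Calipers were used three times weekly; volume = width² × length/2. Tumour weights were taken after 28 days.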

[4] = tested on: PC14 cells, scramble vector control; test: MTT growth assay, transient scramble control; type: cell-based; conditions: Homo sapiens, PC-14
PC14 cells, shp73 = test: MTT growth assay, transient p73 silencing; type: cell-based; conditions: Homo sapiens, PC-14
[5] = tested on: six NSCLC cell lines (A549, H460, H1975, PC14, H1299, and H23); test: Cell cycle analysis by propidium iodide flow cytometry, six lines; type: cell-based, human; conditions: range over six NSCLC cell lines, 1 μM, 24 h
Summary of the method: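 A549, H460, H1975, PC14, H1299 and H23 were seeded at 50% confluency, left overnight, then exposed for 24 h to test compound (1 μM) or diluent control. DNA content was stained with propidium iodide, and cell-cycle phase distribution was determined by flow cytometry.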

11 NSCLC cell lines = test: MTT proliferation assay, 72 h, whole panel; type: cell-based; conditions: Homo sapiens, read-out: calculated IC50 values, range
Summary of the method: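 Eleven NSCLC lines (STR-verified) were grown in RPMI 1640 with 10% FBS and penicillin/streptomycin at 37 °C, 5% CO2. Cells were plated at 3 × 10^3 per well and exposed for 72 h to test compound at 0, 0.1, 1, 10, 100 or 1000 nM. Viability was read by MTT absorbance at 570 nm, and IC50 was taken from fitted dose-response curves.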

CRM1 [6] = test: Immunoblot of CRM1 protein in treated cells; type: cell-based, human; conditions: H1975 cell lysate, KPT-330 10–1000 nM, 24 h
Summary of the method: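 H1975 cells were treated 24 h with test compound at 0, 10, 100 or 1000 nM. Whole-cell lysates were prepared with a mammalian lysis reagent, protein was measured by BCA, and samples were run on SDS-PAGE and blotted to PVDF. Membranes were blocked 1 h in TBS/5% milk/0.5% Tween 20, incubated with primary antibody overnight at 4 °C, then HRP secondary for 1 h at room temperature. Detection was by chemiluminescence, with β-actin as reference and densitometry of bands.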

CRM1 [7] = test: Quantitative RT-PCR of CRM1 mRNA in treated cells; type: cell-based, human; conditions: H1975, KPT-330 10–1000 nM, 24 h
Summary of the method: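 H1975 cells were exposed for 24 h to test compound at 0, 10, 100 or 1000 nM. CRM1 mRNA was quantified by quantitative RT–PCR; experiments were done in triplicate and reported as mean±s.d.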

[8] = Peripheral blood analysis after 28-day treatment; type: in vivo, NOD/SCID mice
Summary of the method: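 H1975-xenografted male NOD/SCID mice (five per group) were given vehicle (0.6% w/v aqueous Pluronic F-68) or test compound orally, 10 mg kg−1 three times weekly for 4 weeks. After the 28-day treatment, peripheral blood was analysed for white cells, neutrophils, platelets and haematocrit, and serum for albumin, alkaline phosphatase, ALT and creatinine.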

six NSCLC cell lines = test: Apoptosis, annexin V/propidium iodide flow cytometry, six lines; type: cell-based, human; conditions: range over six NSCLC cell lines, 24 h
Summary of the method: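 Cells seeded at 50% confluency, incubated overnight, then given fresh medium with diluent control or test compound (1, 10, 100, 1000 nM) for 24 h. Cells were PBS-washed, trypsinized, resuspended in annexin-binding buffer at 1 × 10^6 cells per ml, and stained with annexin V plus propidium iodide. Analysed by flow cytometry; read-out is the percent annexin V/PI co-positive cells.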

[9] = tested on: H1975 cells stably carrying shp73; test: MTT growth assay, p73-knockdown cells; type: cell-based; conditions: Homo sapiens, NCI-H1975, 72 h
Summary of the method: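 H1975 cells stably carrying a p73-targeting or scrambled shRNA were used, made by pLKO.1 lentiviral infection with polybrene for 16 h and puromycin selection for 3 days beginning 2 days after infection. Cells were cultured 3 days with test compound at 0, 1, 3, 10, 30, 100, 320 or 1000 nM. Growth was measured by MTT and IC50 derived. Data are three experiments in triplicate, mean±s.d.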

H1975 NSCLC xenografts [10] = test: Immunohistochemistry of xenograft tumours; type: in vivo, NOD/SCID mice; conditions: end of treatment, 10 mg kg^−1 thrice weekly × 4 weeks
Summary of the method: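 At the end of the 28-day oral dosing, H1975 xenograft tumours were formalin-fixed, paraffin-embedded and cut at 5.0 μm. Peroxidase was quenched with 3% H2O2, sections blocked 1 h at room temperature in PBS with 3% normal serum, then probed overnight at 4 °C for Ki-67 or TUNEL. Detection used biotinylated secondary (1:200) plus avidin–biotin peroxidase. Three random ×200 fields were scored, counting 100 cells in triplicate; positives are given as % of total cells.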

CRM1 [11] = conditions: 24 h of incubation; ref Sun et al (2013); cited from earlier work
[12] = tested on: H1975 cells stably containing shCRM1; test: MTT growth assay, CRM1-knockdown cells; type: cell-based, human; conditions: H1975 shCRM1, cisplatin 72 h
Summary of the method: as §1

IC50 ([1]; Homo sapiens, NCI-H1975, 72 h): 98 nM | Neut ([8]; NOD/SCID mice, 10 mg kg^−1 thrice weekly × 4 weeks, mean±s.d., range 0.15–7.9): 1.26±0.5 × 1000 per μl | CREAT ([8]; NOD/SCID mice, 10 mg kg^−1 thrice weekly × 4 weeks, mean±s.d., range 0.2–0.9): 0.062 ± 0.01 mg/dL | WBC ([8]; NOD/SCID mice, 10 mg kg^−1 thrice weekly × 4 weeks, mean±s.d., range 2.9–20.9): 4.0±0.3 × 1000 per μl | Alb ([8]; NOD/SCID mice, 10 mg kg^−1 thrice weekly × 4 weeks, mean±s.d., range 25–30): 36.5 ± 0.6 g/L | HCT ([8]; NOD/SCID mice, 10 mg kg^−1 thrice weekly × 4 weeks, mean±s.d., range 34–53): 46.2±7.5% | ALP ([8]; NOD/SCID mice, 10 mg kg^−1 thrice weekly × 4 weeks, mean±s.d., range 35–96): 96±18 U l^−1 | PLT ([8]; NOD/SCID mice, 10 mg kg^−1 thrice weekly × 4 weeks, mean±s.d., range 685–1436): 786±180 × 1000 per μl | IC50 [9]: > 1000 nM
SMILES: O=C(/C=C\n1cnc(-c2cc(C(F)(F)F)cc(C(F)(F)F)c2)n1)NNc1cnccn1 [KPT-330]
effect on body weight compared with the vehicle group [2]: did not have a significant effect | mean relative body weight compared with mean starting weight [2]: 105% | tumour growth compared with vehicle-treated controls (H1975 NSCLC xenografts [3]): mark inhibition | IC50 [4]: 197 nM | IC50 (PC14 cells, shp73): 318 nM | G1 cell cycle, range [5]: 56–82% | G2/M phase, range [5]: 2–20% | S phase, range [5]: 8–20% | IC50 (11 NSCLC cell lines): 25 to 995 nM | protein levels of CRM1 (western blot) (CRM1 [6]): dose-dependent decrease | CRM1 mRNA levels (CRM1 [7]): no significant change | ALT ([8]; NOD/SCID mice, 10 mg kg^−1 thrice weekly × 4 weeks, mean±s.d., range 17–77): 46.2±10.2 U l^−1 | total white blood cells, neutrophils, platelet counts, haematocrit, serum albumin, alkaline phosphatase, ALT and creatinine compared with vehicle group ([8]; peripheral blood after the 28-day treatment): no significant alterations | range of apoptosis induced (annexin V/propidium iodide co-positive cells) (six NSCLC cell lines): 22–54% | Ki-67-positive cells in tumour tissue (H1975 NSCLC xenografts [10]): decreased | percent of TUNEL-positive cells in tumour tissue (H1975 NSCLC xenografts [10]): increased

SMILES: CCC(=C/[C@H](C)C/C=C/C(C)=C/[C@@H](C)C(=O)[C@@H](C)[C@H](O)[C@@H](C)C/C(C)=C/C(=O)O)/C=C/[C@@H]1OC(=O)C=C[C@@H]1C [LMB, Leptomycin B]
reversibility of binding to CRM1 (CRM1 [11]): not reversible

SMILES: N.N.[Cl][Pt][Cl] [cisplatin, reference compound]
IC50 ([1]; H1975 scramble, cisplatin 72 h, MTT): 8.1 µg/mL | IC50 [12]: 1.62 µg/mL
